From ChEMBL document CHEMBL4339207, “Kinase inhibitions in pyrido[4,3-h] and [3,4-g]quinazolines: Synthesis, SAR and molecular modeling studies” (Bioorg Med Chem, 2019) come the findings set out here.

Test [1] addresses T1, Glycogen synthase kinase-3 (Homo sapiens) (UniProt P49840+P49841). The test can be described thus: Inhibition of GSK3 (unknown origin) assessed as residual activity at 10 uM relative to control.
Test [2] concerns the target T2, Cyclin-dependent kinase 5/CDK5 activator 1 (Homo sapiens) (UniProt Q00535+Q15078). Briefly: Inhibition of recombinant human full-length N-terminal GST-tagged CDK5/p25 expressed in baculovirus infected Sf9 insect cells assessed as residual activity at 1 uM using histone H1 as substrate measured after 10 mins relative to control.
Test [3] deals with T2, Cyclin-dependent kinase 5/CDK5 activator 1 (Homo sapiens). Briefly: Inhibition of recombinant human full-length N-terminal GST-tagged CDK5/p25 expressed in baculovirus infected Sf9 insect cells assessed as residual activity at 10 uM using histone H1 as substrate measured after 10 mins relative to control.
Test [4] deals with Dual specificity tyrosine-phosphorylation-regulated kinase 1A (Rattus norvegicus, UniProt Q63470). Briefly: Inhibition of recombinant full-length rat N-terminal GST-tagged DYRK1A was expressed in Escherichia coli using DYRKtide as substrate measured after 60 mins by ADP-Glo luminescence assay.
Test [5] concerns the target T3, Dual specificity protein kinase CLK1 (Homo sapiens, UniProt P49759). Briefly: Inhibition of recombinant human N-terminal GST-tagged CLK1 (129 to end residues) expressed in baculovirus infected Sf9 insect cells assessed as residual activity at 10 uM using MBP as substrate measured after 60 mins by ADP-Glo luminescence assay relative to control. For orientation: ADP-Glo first removes unused ATP, then detects ADP through luciferase.
Target sequence in this assay (P49759 whole entry, looked up): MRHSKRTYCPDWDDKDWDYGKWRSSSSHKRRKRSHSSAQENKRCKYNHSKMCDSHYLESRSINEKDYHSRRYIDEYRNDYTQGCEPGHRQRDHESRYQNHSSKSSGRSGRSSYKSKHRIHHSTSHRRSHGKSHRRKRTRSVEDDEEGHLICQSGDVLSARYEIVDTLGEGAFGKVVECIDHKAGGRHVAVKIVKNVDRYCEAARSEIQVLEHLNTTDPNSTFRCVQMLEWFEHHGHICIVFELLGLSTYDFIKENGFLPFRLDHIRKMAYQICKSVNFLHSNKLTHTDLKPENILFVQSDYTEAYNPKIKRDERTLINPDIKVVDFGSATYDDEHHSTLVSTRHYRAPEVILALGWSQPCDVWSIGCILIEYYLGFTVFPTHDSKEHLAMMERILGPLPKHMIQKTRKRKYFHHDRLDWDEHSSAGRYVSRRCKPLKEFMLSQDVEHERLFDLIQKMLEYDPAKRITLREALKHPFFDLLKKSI

The target of test [6] is T3, Dual specificity protein kinase CLK1. The test can be described thus: Inhibition of recombinant human N-terminal GST-tagged CLK1 (129 to end residues) expressed in baculovirus infected Sf9 insect cells sing MBP as substrate measured after 60 mins by ADP-Glo luminescence assay.
Target sequence in this assay (P49759 whole entry): as the sequence (P49759 whole entry, looked up) above
The target of test [7] is Dual specificity tyrosine-phosphorylation-regulated kinase 1A (Rattus norvegicus) (UniProt Q63470). The test can be described thus: Inhibition of recombinant full-length rat N-terminal GST-tagged DYRK1A was expressed in Escherichia coli assessed as residual activity at 1 uM using DYRKtide as substrate measured after 60 mins by ADP-Glo luminescence assay relative to control.

In test [8] the target is T1, Glycogen synthase kinase-3 (Homo sapiens). The test can be described thus: Inhibition of GSK3 (unknown origin) assessed as residual activity at 1 uM relative to control.
For test [9], the target named is T4, Casein kinase I (Homo sapiens) (UniProt Q9HCP0+P78368+P48730+P49674+P48729). Briefly: Inhibition of CK1 (unknown origin) assessed as residual activity at 1 uM relative to control.
In test [10] the target is T3, Dual specificity protein kinase CLK1. Briefly: Inhibition of recombinant human N-terminal GST-tagged CLK1 (129 to end residues) expressed in baculovirus infected Sf9 insect cells assessed as residual activity at 1 uM using MBP as substrate measured after 60 mins by ADP-Glo luminescence assay relative to control.
Target sequence in this assay (P49759 whole entry, looked up): as above
For test [11], the target named is Dual specificity tyrosine-phosphorylation-regulated kinase 1A (Rattus norvegicus) (UniProt Q63470). The test can be described thus: Inhibition of recombinant full-length rat N-terminal GST-tagged DYRK1A was expressed in Escherichia coli assessed as residual activity at 10 uM using DYRKtide as substrate measured after 60 mins by ADP-Glo luminescence assay relative to control.

Test [12] addresses T4, Casein kinase I (Homo sapiens). Briefly: Inhibition of CK1 (unknown origin) assessed as residual activity at 10 uM relative to control.
The species entered for test [13] is Sus scrofa. Briefly: Inhibition of porcine brain CK1delta/epsilon assessed as residual activity at 1 uM using RRKHAAIGSpAYSITA as substrate in presence of [gamma33P]ATP relative to control.
Test [14] addresses T2, Cyclin-dependent kinase 5/CDK5 activator 1 (Homo sapiens). Briefly: Inhibition of recombinant human CDK5/p25 expressed in bacteria assessed as residual activity at 10 uM using histone H1 as substrate in presence of [gamma33P]ATP relative to control. The gist of the method: (§1)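 Recombinant human CDK5/p25 expressed in bacteria was used with histone H1 as substrate in a ³³P radioassay. Residual activity (%) was measured at 10 µM and 1 µM compound, in triplicate.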

In test [15] the target is Dual specificity protein kinase CLK1 (Mus musculus) (UniProt P22518). Briefly: Inhibition of recombinant mouse CLK1 expressed in bacteria assessed as residual activity at 1 uM using GRSRSRSRSRSR as substrate in presence of [gamma33P]ATP relative to control.
Sequence of Dual specificity protein kinase CLK1 (Mus musculus) (P22518 whole entry, looked up, the tested form may be a part): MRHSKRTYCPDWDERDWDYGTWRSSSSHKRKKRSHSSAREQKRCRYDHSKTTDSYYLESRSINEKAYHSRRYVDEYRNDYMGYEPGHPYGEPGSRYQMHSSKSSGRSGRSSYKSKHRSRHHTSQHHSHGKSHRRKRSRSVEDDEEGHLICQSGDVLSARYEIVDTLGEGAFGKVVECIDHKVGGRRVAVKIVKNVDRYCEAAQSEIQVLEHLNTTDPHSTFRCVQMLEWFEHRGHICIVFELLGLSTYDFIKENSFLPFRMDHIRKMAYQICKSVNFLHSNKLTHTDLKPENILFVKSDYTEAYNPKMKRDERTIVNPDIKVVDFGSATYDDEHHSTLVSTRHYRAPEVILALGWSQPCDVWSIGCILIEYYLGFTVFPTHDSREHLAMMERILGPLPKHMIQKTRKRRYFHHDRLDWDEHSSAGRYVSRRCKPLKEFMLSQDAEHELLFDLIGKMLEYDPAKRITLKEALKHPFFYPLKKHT
Test [16] has as its target Dual specificity tyrosine-phosphorylation-regulated kinase 1A (Rattus norvegicus) (UniProt Q63470). The test can be described thus: Inhibition of rat DYRK1A kinase domain (1 to 499 residues) expressed in bacteria assessed as residual activity at 10 uM using KKISGRLSPIMTEQ as substrate in presence of [gamma33P]ATP relative to control.
Test [17] addresses T5, Glycogen synthase kinase-3 (Sus scrofa) (UniProt B2LUN4+I6LNT8). The test can be described thus: Inhibition of porcine brain GSK3alpha/beta assessed as residual activity at 10 uM using YRRAAVPPSPSLSRHSSPHQSpEDEEE as substrate in presence of [gamma33P]ATP relative to control. The gist of the method:
(§2)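 Radiometric kinase assay (method A, ³³P). GSK-3α/β affinity-purified from porcine brain (Sus scrofa domesticus). Inhibitors tested at 10 µM and 1 µM. Result reported as % residual kinase activity. Assays run in triplicate.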

In test [18] the target is T2, Cyclin-dependent kinase 5/CDK5 activator 1 (Homo sapiens). The test can be described thus: Inhibition of recombinant human CDK5/p25 expressed in bacteria assessed as residual activity at 1 uM using histone H1 as substrate in presence of [gamma33P]ATP relative to control. In short, it runs like this: as §1
Test [19] addresses T5, Glycogen synthase kinase-3 (Sus scrofa). Briefly: Inhibition of porcine brain GSK3alpha/beta assessed as residual activity at 1 uM using YRRAAVPPSPSLSRHSSPHQSpEDEEE as substrate in presence of [gamma33P]ATP relative to control. In short, it runs like this: as §2
Test [20] has as its target Dual specificity protein kinase CLK1 (Mus musculus) (UniProt P22518). Briefly: Inhibition of recombinant mouse CLK1 expressed in bacteria assessed as residual activity at 10 uM using GRSRSRSRSRSR as substrate in presence of [gamma33P]ATP relative to control.
In test [21] the target is Dual specificity tyrosine-phosphorylation-regulated kinase 1A (Rattus norvegicus) (UniProt Q63470). The test can be described thus: Inhibition of rat DYRK1A kinase domain (1 to 499 residues) expressed in bacteria assessed as residual activity at 1 uM using KKISGRLSPIMTEQ as substrate in presence of [gamma33P]ATP relative to control.
For test [22], the species on record is Sus scrofa. Briefly: Inhibition of porcine brain CK1delta/epsilon assessed as residual activity at 10 uM using RRKHAAIGSpAYSITA as substrate in presence of [gamma33P]ATP relative to control.
Test [23] addresses Dual specificity protein kinase CLK1 (Mus musculus, UniProt P22518). Briefly: Inhibition of recombinant mouse CLK1 expressed in bacteria using GRSRSRSRSRSR as substrate in presence of [gamma33P]ATP.

SMILES strings stand for the structures.

T2 sequence (Q00535 whole entry): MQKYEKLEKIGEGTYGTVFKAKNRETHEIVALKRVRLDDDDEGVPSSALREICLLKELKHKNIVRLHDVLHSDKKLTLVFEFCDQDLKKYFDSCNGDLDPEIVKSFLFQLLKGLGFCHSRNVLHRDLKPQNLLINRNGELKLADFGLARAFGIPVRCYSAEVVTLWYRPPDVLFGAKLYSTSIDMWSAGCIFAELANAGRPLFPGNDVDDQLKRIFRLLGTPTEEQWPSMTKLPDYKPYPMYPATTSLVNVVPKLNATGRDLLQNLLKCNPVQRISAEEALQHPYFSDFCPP
T2 sequence (Q15078 99-307 partner limits assumed): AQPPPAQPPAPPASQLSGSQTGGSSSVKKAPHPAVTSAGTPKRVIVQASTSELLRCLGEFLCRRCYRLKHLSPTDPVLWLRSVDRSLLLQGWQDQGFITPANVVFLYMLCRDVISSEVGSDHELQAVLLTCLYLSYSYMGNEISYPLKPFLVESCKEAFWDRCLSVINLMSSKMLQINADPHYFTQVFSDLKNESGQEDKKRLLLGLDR
T1 sequence (P49840 whole entry, looked up): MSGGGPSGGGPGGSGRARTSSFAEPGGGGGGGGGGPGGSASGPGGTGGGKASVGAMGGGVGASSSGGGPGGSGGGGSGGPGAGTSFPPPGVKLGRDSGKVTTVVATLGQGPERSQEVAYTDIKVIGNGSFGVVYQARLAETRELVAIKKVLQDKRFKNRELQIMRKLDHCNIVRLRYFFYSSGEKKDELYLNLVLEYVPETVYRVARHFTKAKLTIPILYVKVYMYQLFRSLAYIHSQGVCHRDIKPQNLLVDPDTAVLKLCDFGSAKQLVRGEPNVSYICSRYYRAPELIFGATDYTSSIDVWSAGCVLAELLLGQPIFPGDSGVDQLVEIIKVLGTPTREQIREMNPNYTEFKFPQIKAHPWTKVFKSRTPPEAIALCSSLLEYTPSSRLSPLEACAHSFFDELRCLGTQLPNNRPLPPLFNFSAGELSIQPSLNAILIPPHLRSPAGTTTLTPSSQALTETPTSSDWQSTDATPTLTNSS
T1 sequence (P49841 whole entry, looked up): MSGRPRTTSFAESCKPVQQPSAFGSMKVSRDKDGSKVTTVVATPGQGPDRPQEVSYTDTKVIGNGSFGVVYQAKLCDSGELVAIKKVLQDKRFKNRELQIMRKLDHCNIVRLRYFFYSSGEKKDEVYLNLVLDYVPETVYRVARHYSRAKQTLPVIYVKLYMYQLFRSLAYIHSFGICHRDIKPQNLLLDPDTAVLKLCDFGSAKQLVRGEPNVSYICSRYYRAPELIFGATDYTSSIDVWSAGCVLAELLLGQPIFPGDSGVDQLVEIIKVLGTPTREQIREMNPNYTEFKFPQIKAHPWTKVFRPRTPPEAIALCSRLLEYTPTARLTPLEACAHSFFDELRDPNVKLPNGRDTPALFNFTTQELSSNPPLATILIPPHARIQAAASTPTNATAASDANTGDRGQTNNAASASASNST
Sequence of Dual specificity protein kinase CLK1 (Mus musculus, UniProt P22518) (P22518 whole entry): as the sequence (P22518 whole entry, looked up, the tested form may be a part) above

Take `Nc1ncc2ccc3ccncc3c2n1`: the Activity in test [1] was found to be 75%; in [2], 100%; in test [3] it was 63%; in test [5], 9%; in test [7], 71%; in test [8], 98%. Further, the Activity in test [9] worked out at 64%; in test [10], 48%; in test [11], 25%; in test [12], 22%. In addition, the IC50 (as a rule, the midpoint of a concentration-inhibition curve) in [4] came to 2180 nM; in [6], 1480 nM.
On to `CC(C)N(CNc1ncc2cc3cnccc3c([N+](=O)[O-])c2n1)C(C)C`, for which the Activity is 74% in the test filed under Sus scrofa [13]; 61% in test [14]; 44% in [15]; 46% in [16]; 1% in [17]; 99% in test [18]. Also, the Activity amounted to 53% in test [19], 5% in [20], 69% in test [21] and 38% in the test listed under Sus scrofa [22].
In the case of `CN(C)/C=N/c1ncc2cc3cnccc3c([N+](=O)[O-])c2n1`, the Activity in the test filed under Sus scrofa [13] was 100%; in test [14], 59%; in test [15] it was 33%; in [16] it was 31%; in test [17], 30%; in test [18] it was 94%. The Activity in test [19] was 86%; in test [20] it was 3%; in [21], 100%; in the test listed under Sus scrofa [22], 53%.
Take `CC(C)N(/C=N/c1ncc2cc3cnccc3c([N+](=O)[O-])c2n1)C(C)C`: the Activity is 96% in the test listed under Sus scrofa [13]; 45% in [14]; 53% in test [15]; 46% in [16]; 15% in test [17]; 100% in test [18]. For the same compound, the Activity in test [19] turned out to be 73%; in test [20], 1%; in test [21], 95%; in the test filed under Sus scrofa [22], 60%.
As for `Nc1ncc2cc3cnccc3c([N+](=O)[O-])c2n1`, the Activity in the test listed under Sus scrofa [13] is 41%; in test [14], 56%; in test [15], 6%; in test [16], 5%; in test [17] it was 25%; in [18] it was 88%. Also, the Activity came to 74% in [19], 2% in test [20], 36% in test [21] and 9% in the test listed under Sus scrofa [22].
`CN(C)CNc1ncc2cc3cnccc3c([N+](=O)[O-])c2n1`: the 50% inhibitory concentration (IC50) in test [23] was determined as 87 nM. Further, the Activity is 100% in the test listed under Sus scrofa [13]; 41% in test [14]; 13% in test [15]; 4% in test [16]; 15% in test [17]; 99% in test [18]. Moreover, the Activity was 73% in test [19], 6% in [20], 39% in test [21] and 38% in the test listed under Sus scrofa [22].
